Assay results reported in ChEMBL document CHEMBL1131482 (J Med Chem, 1998).

Tests used:
Mus musculus [1] = test: MNTD:Maximal nontoxic dose of the compound, done on mouse; sc; type: functional
Procedure, shortened: (§1)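 Male Swiss-Webster mice dosed sc. The value is the highest dose causing no visible behavioural change (tremors, convulsions, hypomotility etc.), so that treated mice could not be told apart from untreated ones. Behaviour was scored by the Irwin method in groups of at least 10 animals.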

Mus musculus [2] = test: MAD: minimal dose able to induce a statistically significant increase of the pain threshold, done on mouse; sc; type: functional
Procedure, shortened: (§2)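 Mouse hot plate test (52.5 ± 0.1 °C, 45 s cutoff) after sc dosing, in male Swiss-Webster mice. The value is the lowest dose giving a statistically significant rise in pain threshold. Dunnett's two-tailed test compared treated mice at maximum reaction time with pretest time, P < 0.05.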

Mus musculus [3] = test: Licking latency was measured after 15 min treatment (at dose=25 mg/kg) by using mouse hot plate test; type: functional
Procedure, shortened: (§3)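 Male Swiss-Webster mice (22-28 g), 23 ± 1 °C, 12-h light/dark cycle, food and water ad libitum. Hot plate at 52.5 ± 0.1 °C with licking latency as read-out and 45 s cutoff. Mice with pre-drug latency below 12 or over 18 s were rejected. Compounds given sc, 5-12 mice per test. Significance was assessed by Dunnett's two-tailed test, P < 0.05.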

Mus musculus [4] = test: Licking latency was measured after 15 min treatment (at dose=15 mg/kg) by using mouse hot plate test; type: functional; procedure, shortened: as §3
Mus musculus [5] = test: Licking latency was measured after 45 min treatment (at dose=15 mg/kg) by using mouse hot plate test; type: functional; procedure, shortened: as §3
Mus musculus [6] = test: Licking latency was measured after 45 min treatment (at dose=25 mg/kg) by using mouse hot plate test; type: functional; procedure, shortened: as §3
Mus musculus [7] = test: Licking latency was measured before treatment (at dose=15 mg/kg) by using mouse hot plate test; type: functional; procedure, shortened: as §3
Mus musculus [8] = test: Licking latency was measured before treatment (at dose=25 mg/kg) by using mouse hot plate test; type: functional; procedure, shortened: as §3
Mus musculus [9] = test: Licking latency was measured after 30 min treatment (at dose=15 mg/kg) by using mouse hot plate test; type: functional; procedure, shortened: as §3
Mus musculus [10] = test: Licking latency was measured after 30 min treatment (at dose=25 mg/kg) by using mouse hot plate test; type: functional; procedure, shortened: as §3
Mus musculus [11] = species: Mus musculus; test: Analgesic efficacy is expressed as percentage of that epibatidine, done on mouse.; type: functional
Mus musculus [12] = species: Mus musculus; test: Analgesic efficacy is expressed as percentage of that morphine, done on mouse.; type: functional
IMR-32 [13] = test: Cholinergic interactions was measured with FLIPR device on cells of IMR-32 human neuroblastoma clonal line and given as Intrinsic activity; type: functional
Procedure, shortened: (§4)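 Cells were plated on poly(ethylenimine)-coated plates and used about 72 h later. Loading was Fluo-3 AM for 1 h at 37 °C, followed by washes in Hepes-salts buffer, pH 7.4. FLIPR recorded Ca2+ fluorescence over 5 min after agonist addition. Responses were normalized to 100 µM nicotine (100%) and unloaded cells (0%), and EC50 and intrinsic activity were derived from concentration-response curves.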

IMR-32 [14] = test: Cholinergic interactions was measured with FLIPR device on IMR-32 cells of human neuroblastoma clonal line, given as effective dose; type: functional, cell-based; procedure, shortened: as §4
K177 cell line [15] = test: Cholinergic interactions was measured with FLIPR device on […] cells and given as EC50.; type: functional, cell-based; settings: Homo sapiens; procedure, shortened: as §4
K177 cell line [16] = test: Cholinergic interactions was measured with FLIPR device on […] cells and given as Intrinsic activity; type: functional, Homo sapiens; procedure, shortened: as §4
Mus musculus [17] = test: Maximal nontoxic dose of the compound, done on mouse; sc; type: functional; procedure, shortened: as §1
Mus musculus [18] = test: Minimal dose able to induce a statistically significant increase of the pain threshold, done on mouse; sc; type: functional; procedure, shortened: as §2
Mus musculus [19] = test: Licking latency was measured after 15 min treatment (at dose=10 mg/kg) by using mouse hot plate test; type: functional; procedure, shortened: as §3
Mus musculus [20] = test: Licking latency was measured after 15 min treatment (at dose=1 mg/kg) by using mouse hot plate test; type: functional; procedure, shortened: as §3
Mus musculus [21] = test: Licking latency was measured after 30 min treatment (at dose=5 mg/kg) by using mouse hot plate test; type: functional; procedure, shortened: as §3
Mus musculus [22] = test: Licking latency was measured after 45 min treatment (at dose=1 mg/kg) by using mouse hot plate test; type: functional; procedure, shortened: as §3
Mus musculus [23] = test: Licking latency was measured after 45 min treatment (at dose=20 mg/kg) by using mouse hot plate test; type: functional; procedure, shortened: as §3
Mus musculus [24] = test: Licking latency was measured before treatment (at dose=10 mg/kg) by using mouse hot plate test; type: functional; procedure, shortened: as §3
Mus musculus [25] = test: Licking latency was measured before treatment (at dose=1 mg/kg) by using mouse hot plate test; type: functional; procedure, shortened: as §3
Mus musculus [26] = test: Licking latency was measured before treatment (at dose=20 mg/kg) by using mouse hot plate test; type: functional; procedure, shortened: as §3
Mus musculus [27] = test: Licking latency was measured before treatment (at dose=5 mg/kg) by using mouse hot plate test; type: functional
Procedure, shortened: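 Male Swiss-Webster mice (22-28 g), 23 ± 1 °C, 12-h light/dark cycle. Hot plate at 52.5 ± 0.1 °C. Mice with pre-drug licking latency below 12 s or over 18 s were rejected. Cutoff 45 s. Compound given sc; latency read before dosing and at 15, 30 and 45 min. 5-12 mice per test.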

Mus musculus [28] = test: Licking latency was measured after 15 min treatment (at dose=5 mg/kg) by using mouse hot plate test; type: functional; procedure, shortened: as §3
Mus musculus [29] = test: Licking latency was measured after 30 min treatment (at dose=10 mg/kg) by using mouse hot plate test; type: functional; procedure, shortened: as §3
Mus musculus [30] = test: Licking latency was measured after 30 min treatment (at dose=1 mg/kg) by using mouse hot plate test; type: functional; procedure, shortened: as §3
Mus musculus [31] = test: Licking latency was measured after 30 min treatment (at dose=20 mg/kg) by using mouse hot plate test; type: functional; procedure, shortened: as §3
[32] = molecular target: Neuronal acetylcholine receptor; alpha4/beta2 (Rattus norvegicus, UniProt P09483+P12390); test: Cholinergic interactions was measured as displaced [3H][…] from Nicotinic acetylcholine receptor alpha4-beta2 in rat brain membranes; type: cell membranes
Procedure, shortened: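 Rat cerebral cortical membranes were washed and resuspended in Tris-HCl 50 mM buffer, pH 7.4, then spun at 45000g. Samples held 150-200 µg protein and 0.7 nM [3H]-(-)-cytisine with varying modulator concentrations. Incubation was 75 min at 4 °C in triplicate. Nonspecific binding was defined with 10 µM (-)-nicotine.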

TE-671 [33] = test: Cholinergic interactions was measured with FLIPR device on TE671 cells and given as Intrinsic activity; type: functional, Homo sapiens; procedure, shortened: as §4
TE-671 [34] = test: Cholinergic interactions was measured with FLIPR device on TE671 cells and given as Effective dose; type: functional, cell-based; settings: Homo sapiens; procedure, shortened: as §4
Mus musculus [35] = test: Licking latency was measured after 45 min treatment (at dose=5 mg/kg) by using mouse hot plate test; type: functional; procedure, shortened: as §3

Sequence of Neuronal acetylcholine receptor; alpha4/beta2 (P09483 whole entry): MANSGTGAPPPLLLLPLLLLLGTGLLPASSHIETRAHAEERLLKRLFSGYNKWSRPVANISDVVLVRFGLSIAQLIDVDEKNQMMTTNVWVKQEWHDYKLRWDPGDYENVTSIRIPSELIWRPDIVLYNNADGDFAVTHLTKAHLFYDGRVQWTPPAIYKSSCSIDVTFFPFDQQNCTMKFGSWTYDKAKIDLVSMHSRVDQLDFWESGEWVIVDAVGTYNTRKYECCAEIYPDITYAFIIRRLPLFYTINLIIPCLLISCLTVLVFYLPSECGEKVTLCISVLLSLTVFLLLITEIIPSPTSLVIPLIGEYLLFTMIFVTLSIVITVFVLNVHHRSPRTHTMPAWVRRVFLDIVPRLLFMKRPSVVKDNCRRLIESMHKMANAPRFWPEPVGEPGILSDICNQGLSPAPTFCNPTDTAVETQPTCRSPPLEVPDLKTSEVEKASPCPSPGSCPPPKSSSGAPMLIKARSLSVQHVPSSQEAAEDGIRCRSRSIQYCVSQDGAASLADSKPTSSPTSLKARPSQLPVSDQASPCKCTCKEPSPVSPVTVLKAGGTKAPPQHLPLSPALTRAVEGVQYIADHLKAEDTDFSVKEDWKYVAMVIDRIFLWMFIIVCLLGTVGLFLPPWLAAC
Sequence of Neuronal acetylcholine receptor; alpha4/beta2 (P12390 whole entry): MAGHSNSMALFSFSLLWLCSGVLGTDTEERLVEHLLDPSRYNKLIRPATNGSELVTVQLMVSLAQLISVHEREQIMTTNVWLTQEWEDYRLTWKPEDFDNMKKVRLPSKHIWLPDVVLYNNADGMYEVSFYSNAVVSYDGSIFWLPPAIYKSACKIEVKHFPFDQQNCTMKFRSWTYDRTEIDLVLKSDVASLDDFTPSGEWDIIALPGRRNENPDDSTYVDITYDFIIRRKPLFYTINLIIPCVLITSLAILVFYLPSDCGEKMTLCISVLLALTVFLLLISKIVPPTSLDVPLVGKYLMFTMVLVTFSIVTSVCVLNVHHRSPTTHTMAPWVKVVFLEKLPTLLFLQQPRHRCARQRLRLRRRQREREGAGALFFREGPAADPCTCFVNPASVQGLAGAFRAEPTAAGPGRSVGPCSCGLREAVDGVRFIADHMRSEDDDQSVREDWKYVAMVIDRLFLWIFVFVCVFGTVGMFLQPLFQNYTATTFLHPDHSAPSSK

Clc1cccc(N2CC3CCC(C2)N3)n1
MNTD (Mus musculus [1]): 30 mg/kg | MAD (Mus musculus [2]): 15 mg/kg | Licking latency (Mus musculus [3]): 31.9 s | Licking latency (Mus musculus [4]): 23.6 s | Licking latency (Mus musculus [5]): 22 s | Licking latency (Mus musculus [6]): 34.2 s | Licking latency (Mus musculus [7]): 13.5 s | Licking latency (Mus musculus [8]): 14.6 s | Licking latency (Mus musculus [9]): 22.1 s | Licking latency (Mus musculus [10]): 37 s | Analgesic efficacy compared to epibatidine (Mus musculus [11]): 142% | Analgesic efficacy compared to morphine (Mus musculus [12]): 116%

Clc1ccc(N2CC3CCC(C2)N3)nn1
Intrinsic activity (IMR-32 [13]): 122.6% | EC50 (IMR-32 [14]): 12.2 µM | EC50 (K177 cell line [15]): 24 µM | Intrinsic activity (K177 cell line [16]): 164% | MNTD (Mus musculus [17]): 30 mg/kg | MAD (Mus musculus [18]): 1 mg/kg | Licking latency (Mus musculus [19]): 32.3 s | Licking latency (Mus musculus [20]): 21.5 s | Licking latency (Mus musculus [21]): 28.5 s | Licking latency (Mus musculus [22]): 21.5 s | Licking latency (Mus musculus [23]): 33.8 s | Licking latency (Mus musculus [24]): 14.2 s | Licking latency (Mus musculus [25]): 13.5 s | Licking latency (Mus musculus [26]): 14.3 s | Licking latency (Mus musculus [27]): 13.7 s | Licking latency (Mus musculus [28]): 27.8 s | Licking latency (Mus musculus [29]): 38.3 s | Licking latency (Mus musculus [30]): 25.6 s | Licking latency (Mus musculus [31]): 39.8 s | Efficacy (Mus musculus [11]): 167% | Efficacy (Mus musculus [12]): 136% | Ki [32]: 4.1 µM | Intrinsic activity (TE-671 [33]): 9.6% | EC50 (TE-671 [34]): > 1 mM | Licking latency (Mus musculus [35]): 26.5 s
